{"data": "Results gathered from unrelated publications", "TAF1L BD2": "Transcription initiation factor TFIID subunit 1-like, BD2 (TAF1L, Homo sapiens, UniProt Q8IZX4)", "TAF1L": "Transcription initiation factor TFIID subunit 1-like (TAF1L, Homo sapiens, UniProt Q8IZX4)", "SIRT3": "NAD-dependent protein deacetylase sirtuin-3, mitochondrial (SIRT3, Homo sapiens, UniProt Q9NTG7)", "BAZ2B bromodomain": "Bromodomain adjacent to zinc finger domain protein 2B, bromodomain (BAZ2B, Homo sapiens, UniProt Q9UIF8)", "PTGS1": "Prostaglandin G/H synthase 1 (PTGS1, Ovis aries, UniProt P05979)", "MARK1": "Serine/threonine-protein kinase MARK1 (MARK1, Homo sapiens, UniProt Q9P0L2)", "note": "Lines come from different studies, so protocols differ."}
{"Compound": "NS(=O)(=O)c1ccc(Nc2nc(-c3ccc(F)cc3)c3ccccc3n2)cc1", "target": "TAF1L BD2", "read-out": "binding", "method": "competition with immobilised ligand", "concentration": "1 µM", "quantity": "remaining binding", "result": "77%"}
{"Compound": "Cc1cnc(Nc2ccc(OCCN3CCCC3)cc2)nc1Nc1cccc(S(=O)(=O)NC(C)(C)C)c1", "target": "TAF1L BD2", "read-out": "thermal stability", "method": "DSF", "concentration": "10 µM", "quantity": "ΔTm", "result": "0.91 °C"}
{"Compound": "Cc1ccc(C(=O)NCc2ccsc2)cc1C#Cc1cn(C(C)C)c2ncnc(N)c12", "target": "TAF1L", "read-out": "enzyme activity", "action": "inhibitor", "concentration": "1 µM", "quantity": "activity vs control", "result": "91%"}
{"Compound": "CN(C)C1CCN(CC#Cc2nn(C3CCCC3)c3nc(NCc4ccccc4)ncc23)C1 (centres unmarked)", "target": "Ephrin type-A receptor 3 (EPHA3, Homo sapiens, UniProt P29320)", "read-out": "enzyme activity", "action": "inhibitor", "method": "FRET", "concentration": "0.1 µM", "quantity": "inhibition", "result": "-6%"}
{"Compound": "Cc1ccc(C(=O)Nc2ccc(CN3CCN(C)CC3)c(C(F)(F)F)c2)cc1C#Cc1cnc2cccnn12", "target": "Mitogen-activated protein kinase kinase kinase 6 (MAP3K6, Homo sapiens, UniProt O95382)", "read-out": "enzyme activity", "action": "inhibitor", "concentration": "23.5 nM", "quantity": "remaining activity", "result": "79%"}
{"Compound": "Oc1ccc(-c2nc(-c3ccncc3)c(-c3ccc(F)cc3)[nH]2)cc1", "target": "Transcription initiation factor TFIID subunit 1-like, BD1 (TAF1L, Homo sapiens, UniProt Q8IZX4)", "read-out": "thermal stability", "method": "DSF", "concentration": "10 µM", "quantity": "ΔTm", "result": "0.17 °C"}
{"Compound": "CCOCCOCCOCCNC(=S)NCCCC[C@H](NS(C)(=O)=O)C(=O)N[C@@H](C)C(=O)N[C@@H](CCCNC(=N)N)C(N)=O", "target": "SIRT3", "read-out": "enzyme activity", "action": "inhibitor", "concentration": "100 µM", "quantity": "inhibition", "result": "16%"}
{"Compound": "COc1cc(Cl)c(C(=O)N[C@@H](CN[C@H]2CC[C@@H](N)CC2)Cc2ccc(C#N)cc2)cc1-c1ccc(CN[C@H](C)c2ccc(C)cc2)o1", "target": "TAF1L", "read-out": "enzyme activity", "action": "inhibitor", "concentration": "1 µM", "quantity": "remaining activity", "result": "96%"}
{"Compound": "C[S+]([O-])c1ccc(-c2nc(-c3ccncc3)c(-c3ccc(F)cc3)[nH]2)cc1 (centres unmarked)", "target": "BAZ2B bromodomain", "read-out": "thermal stability", "method": "DSF", "concentration": "10 µM", "quantity": "ΔTm", "result": "0.21 °C"}
{"Compound": "CCCOc1ccc(OC)c(F)c1C(=O)c1ccc(C(=O)N[C@@H]2CNC[C@H]2NC(=O)c2ccc3[nH]ncc3c2)cc1", "target": "Serine/threonine-protein kinase MRCK alpha (CDC42BPA, Homo sapiens, UniProt Q5VT25)", "read-out": "enzyme activity", "action": "inhibitor", "concentration": "0.1 µM", "quantity": "remaining activity", "result": "66%"}
{"Compound": "Cc1cc2c(cc1N1C(=O)c3cccc4c(Cl)ccc(c34)C1=O)n(C)c(=O)n2C", "target": "BAZ2B bromodomain", "read-out": "thermal stability", "method": "DSF", "concentration": "10 µM", "quantity": "ΔTm", "result": "0.6 °C"}
{"Compound": "CCCCC[C@@H]1CC(=O)c2cc(Cl)cc(Br)c2O1", "target": "SIRT3", "read-out": "enzyme activity", "action": "inhibitor", "method": "fluorescence", "concentration": "200 µM", "quantity": "inhibition", "result": "3.9%"}
{"Compound": "CCCCCCNC(=O)c1ccccc1SC(C)=O", "target": "PTGS1", "read-out": "enzyme activity", "action": "inhibitor", "quantity": "kinact", "result": "0.00035 s⁻¹"}
{"Compound": "CCCCCc1cc(=O)c2cc(Cl)cc(Br)c2o1", "target": "SIRT3", "read-out": "enzyme activity", "action": "inhibitor", "method": "fluorescence", "concentration": "200 µM", "quantity": "inhibition", "result": "4.5%"}
{"Compound": "Cc1nn(CC(F)(F)F)cc1Nc1ncc(C2CC2)c(NCCCNC(=O)C2CCC2)n1", "target": "MARK1", "read-out": "enzyme activity", "action": "inhibitor", "method": "radiometric", "concentration": "1 µM", "quantity": "remaining activity", "result": "79%"}
{"Compound": "CCCCC#CCNC(=O)c1ccccc1SC(C)=O", "target": "PTGS1", "read-out": "enzyme activity", "action": "inhibitor", "method": "mass spectrometry", "quantity": "kinact", "result": "0.0367 s⁻¹"}
{"Compound": "Cc1nn(CC(F)(F)F)cc1Nc1ncc(C2CC2)c(NCCc2c[nH]cn2)n1", "target": "Mitogen-activated protein kinase kinase kinase 9 (MAP3K9, Homo sapiens, UniProt P80192)", "read-out": "enzyme activity", "action": "inhibitor", "method": "radiometric", "concentration": "1 µM", "quantity": "remaining activity", "result": "72%"}
{"Compound": "C#CCNC(=O)c1ccccc1SC(C)=O", "target": "PTGS1", "read-out": "enzyme activity", "action": "inhibitor", "quantity": "kinact", "result": "0.000417 s⁻¹"}
{"Compound": "NS(=O)(=O)c1ccc(CNc2ccnc(Nc3cccc(CN4CCOCC4)c3)n2)cc1", "target": "MARK1", "read-out": "enzyme activity", "action": "inhibitor", "method": "radiometric", "concentration": "1 µM", "quantity": "remaining activity", "result": "102%"}
{"Compound": "Oc1cccc(Nc2nc(-c3ccc(F)cc3F)cs2)c1", "target": "Type-2 angiotensin II receptor (AGTR2, Homo sapiens, UniProt P50052)", "read-out": "cell-free assay", "concentration": "10 µM", "quantity": "inhibition", "result": "-5.6%"}
